Calls of active or inactive are those of the source. The calls are words filed in the database; no cut-off is given here.

Usually Kd stands for the equilibrium constant for the complex coming apart. Read a low Kd as tighter binding. What is called solubility is the dissolved amount per volume that the medium holds. Low readings indicate a poorly soluble substance, high ones a readily soluble substance. In general, Papp refers to the rate of passage across a membrane or cell layer, normalised by area and donor concentration. For orientation: ΔTm means the change in melting temperature against a reference sample.

Data set [1] deals with T1, WD repeat-containing protein 5 (Homo sapiens, UniProt P61964).
For data set [2], the target named is T1, WD repeat-containing protein 5. Kind of data set: Binding affinity to WDR5 (unknown origin) assessed as inhibition of WDR5-MLL1 protein-protein interaction by TR-FRET assay. In general terms: TR-FRET usually uses a lanthanide donor and a delayed reading to cut background.
The target is the same in data set [3]. Briefly: Binding affinity to N-terminal FLAG-tagged human full-length WDR5 expressed in HEK293T cells harboring human C-terminal HA-tagged c-MYC assessed as disruption of WDR5-c-MYC protein-protein interaction at 50 uM by SDS-PAGE based immunoblot assay. The data set is classed as cell-based. For orientation: Immunoblotting shows a protein as a band on a membrane.

Data set [4] can be described thus: Solubility of the compound. Format: physicochemical. The procedure, abridged: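 Kinetic solubility, measured by an outside contract lab using a standard commercial assay format.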
The nature of data set [5]: Apparent permeability from apical to basolateral side in MDCK cells. Format: ADME, cell-based, Canis lupus familiaris. The note with it: dog.
A short description of data set [6]: Protein binding in plasma (unknown origin) assessed as unbound fraction. Format: ADME, cell-free.
In data set [7] the target is T1, WD repeat-containing protein 5. Kind of data set: Binding affinity to N-terminal FLAG-tagged human full-length WDR5 […] assessed as change in melting temperature at 10 uM by differential scanning fluorimetry. The procedure, abridged: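 Thermal shift (differential scanning fluorimetry) on WDR5, with compounds at 10 μM. Samples were run in triplicate, and ΔTm is the average melting-temperature shift read by fluorescence.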
Background: DSF heats the sample and reads unfolding from a dye or from intrinsic fluorescence.

For data set [8] the target is unchanged. Briefly: Binding affinity to N-terminal FLAG-tagged human full-length WDR5 expressed in HEK293T cells harboring human C-terminal HA-tagged c-MYC assessed as disruption of WDR5-RBBP5 protein-protein interaction at 50 uM by SDS-PAGE based immunoblot assay. The data set is classed as cell-based. The procedure, abridged: (§1)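 HEK293 cells expressing FLAG-WDR5 and c-MYC-HA were kept in DMEM with 10% FBS, hygromycin B 50 μg/mL and puromycin 100 ng/mL. Lysates in Tris pH 8.0/NaCl/EDTA/1% Triton buffer were treated with compound at 50 μM or 6.25–50 μM. α-FLAG magnetic M2 beads, 2 h at 4 °C, then SDS-PAGE and α-RBBP5 immunoblot. Quantified against vehicle; at least two independent repeats.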

Data set [9] shares this target. Briefly: Binding affinity to N-terminal FLAG-tagged human full-length WDR5 expressed in HEK293T cells harboring human C-terminal HA-tagged c-MYC assessed as disruption of WDR5-c-MYC protein-protein interaction by SDS-PAGE based immunoblot assay. Format: cell-based.
Data set [10] has the same target. Kind of data set: Binding affinity to N-terminal FLAG-tagged human full-length WDR5 expressed in HEK293T cells harboring human C-terminal HA-tagged c-MYC assessed as disruption of WDR5-RBBP5 protein-protein interaction by SDS-PAGE based immunoblot assay. Format: cell-based. The method in brief: as §1
Another data set is filed under the species Homo sapiens. Kind of data set: Inhibition of human MLL1/WDR5/RBBP5/ASH2L/DPY30 complex assessed as reduction in histone methyl-transferase activity using H3-peptide as substrate.
A short description of data set [11]: Apparent permeability from basolateral to apical side in MDCK cells. Format: ADME, cell-based, Canis lupus familiaris. The note with it: dog.

In [1], `N#CC1(c2cc(NS(=O)(=O)c3cc(Br)ccc3O)cc(C(=O)O)c2)CCC1` showed a Kd of 0.229 µM. For the same molecule, the inhibition entry in [2] was “inactive”.

As for `CNC(=O)c1cc(C2(C#N)CCC2)cc(NS(=O)(=O)c2cc(Br)cc(Cl)c2O)c1O`, the outcome in data set [3] and in data set [8] was Active. This molecule also gave a dissociation constant (Kd) in data set [1] of 0.069 µM. In addition, the solubility in data set [4] was > 100 µM. The apparent permeability (Papp) in data set [5] stood at 140 nm/s. In addition, in [6], the Fu is < 0.0006%. Moreover, the ΔTm in [7] is 5.53 °C. The Activity entry in [9] and in data set [10] was “Dose-dependent effect” in each case. For the same molecule, the inhibition entry in the data set filed under Homo sapiens is “Active”.

In the case of `CNC(=O)c1c(O)c(NS(=O)(=O)c2cc(Br)ccc2O)cc(C2CC2)c1F`, in data set [1], the dissociation constant Kd stood at 1.42 µM. The solubility in data set [4] is > 100 µM. Further, the Papp in [5] is 129 nm/s; in data set [11] it was 34 nm/s. For the same molecule, the Fu in data set [6] was < 0.0002%. The inhibition result in the data set listed under Homo sapiens is “Active”.

For `O=C(O)c1cc(NS(=O)(=O)c2cc(Br)cc(Cl)c2O)cc(S(F)(F)(F)(F)F)c1`, the Kd in data set [1] came out at 0.029 µM. In data set [2], the inhibition entry is “inactive”. In addition, the inhibition entry in the data set listed under Homo sapiens was “Active”.

For `CNC(=O)c1cc(C2(C#N)CCCCC2)cc(NS(=O)(=O)c2cc(Br)ccc2O)c1O`, in data set [1], the affinity, expressed as Kd, was 0.779 µM. Further, the inhibition result in data set [2] is “inactive”.

Consider `O=C(O)c1cc(C2CC2)cc(NS(=O)(=O)c2cc(Br)ccc2O)c1O`, for which the result in [3] and in data set [8] was Active. In data set [1], this molecule registered a Kd of 0.184 µM. The inhibition result in data set [2] is “inactive”.

With `O=C(O)c1cc(S(F)(F)(F)(F)F)cc(NS(=O)(=O)c2cc(Br)ccc2O)c1O`, the Kd in data set [1] came to 0.047 µM. The inhibition result in data set [2] was “inactive”.

As for `N#CC1(c2cc(NS(=O)(=O)c3cc(Br)cc(Cl)c3O)c(O)c(C(=O)O)c2)CCCCC1`, the outcome in data set [3] and in [8] was Active. This molecule also returned a Kd in data set [1] of 0.038 µM. Moreover, in data set [7], the ΔTm was 6.38 °C.

As to `N#CC1(c2ccc(O)c(NS(=O)(=O)c3cc(Br)ccc3O)c2)CC1`, in data set [1], the Kd was 0.852 µM. In addition, the inhibition entry in data set [2] is “inactive”.

Turning to `N#CC1(c2cc(NS(=O)(=O)c3cc(Br)ccc3O)c(O)c(C(=O)O)c2)CCC1`, the outcome in data set [3] and in data set [8] was Active. In [1], the Kd came to 0.067 µM. Moreover, in [7], the ΔTm amounted to 3.9 °C.

With `CNC(=O)c1cc(Cl)cc(NS(=O)(=O)c2cc(Br)ccc2O)c1O`, the result in data set [3] and in [8] was Active. Also, in data set [1], the Kd worked out at 0.746 µM. Also, the solubility in data set [4] is > 100 µM. Besides, the Papp in data set [5] was 167 nm/s; in data set [11], 141 nm/s. For the same molecule, the Fu in data set [6] is reported as < 0.0004%. Further, the inhibition result in the data set filed under Homo sapiens was “Active”.

Regarding `N#CC1(c2cc(NS(=O)(=O)c3cc(Br)cc(Cl)c3O)c(O)c(C(=O)O)c2)CCC1`, the result in data set [3] and in data set [8] was Active. For the same molecule, the Kd in [1] is 0.03 µM. For the same molecule, the solubility in data set [4] is > 100 µM. The Papp in data set [5] came to 3.3 nm/s. For the same molecule, the Fu in data set [6] is < 0.0003%. Besides, the ΔTm in [7] stood at 6.68 °C. In data set [2], the inhibition result was “inactive”. The Activity entry in data set [9] and in [10] was “Dose-dependent effect” in each case. In the data set filed under Homo sapiens, the inhibition entry was “Active”.

Take `O=C(O)c1cc(OC(F)(F)F)cc(NS(=O)(=O)c2cc(Br)cc(Cl)c2O)c1O`: binding in [1] was put at a Kd of 0.051 µM. The inhibition result in [2] is “inactive”.

The values are drawn from ChEMBL document CHEMBL4414651, “Discovery and Optimization of Salicylic Acid-Derived Sulfonamide Inhibitors of the WD Repeat-Containing Protein 5-MYC Protein-Protein Interaction” (J Med Chem, 2019).
